According to PMC4402254 (ACS chemical biology, 2015):

Experiments:
53BP1 D1521A mutant = 53BP1 D1521A mutant (Homo sapiens, UniProt Q12888, D1521A); experiment: ITC with active site mutant; type: binding; conditions: Kme pocket mutant, listed as UNC2170
53BP1 = 53BP1 (Homo sapiens, UniProt Q12888); experiment: AlphaScreen Kme reader panel: 53BP1; type: binding
Summary of the method: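 Compound serially diluted 3-fold over 10 points in DMSO, top final 100 µM, and preincubated 30 min at RT with His-tagged reader protein–peptide mix in 20 mM Tris pH 8.0, 25 mM NaCl, 2 mM DTT, 0.05% Tween-20. Streptavidin donor/nickel-chelate acceptor bead mix (45 µg/mL) then added for 30 min, dark, RT, and AlphaScreen signal read. The same format was used across the Kme reader panel. IC50 is the mean of ≥3 values ± SD.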

[1] = CellTiter-Glo luminescent cell-viability assay; type: cell-based
endogenous 53BP1 = endogenous 53BP1 (Homo sapiens, UniProt Q12888); experiment: Chromatin release assay in HEK293 cell lysates; type: biochemical; conditions: 2 hours at room temperature
endogenous 53BP1, sequence (Q12888 whole entry): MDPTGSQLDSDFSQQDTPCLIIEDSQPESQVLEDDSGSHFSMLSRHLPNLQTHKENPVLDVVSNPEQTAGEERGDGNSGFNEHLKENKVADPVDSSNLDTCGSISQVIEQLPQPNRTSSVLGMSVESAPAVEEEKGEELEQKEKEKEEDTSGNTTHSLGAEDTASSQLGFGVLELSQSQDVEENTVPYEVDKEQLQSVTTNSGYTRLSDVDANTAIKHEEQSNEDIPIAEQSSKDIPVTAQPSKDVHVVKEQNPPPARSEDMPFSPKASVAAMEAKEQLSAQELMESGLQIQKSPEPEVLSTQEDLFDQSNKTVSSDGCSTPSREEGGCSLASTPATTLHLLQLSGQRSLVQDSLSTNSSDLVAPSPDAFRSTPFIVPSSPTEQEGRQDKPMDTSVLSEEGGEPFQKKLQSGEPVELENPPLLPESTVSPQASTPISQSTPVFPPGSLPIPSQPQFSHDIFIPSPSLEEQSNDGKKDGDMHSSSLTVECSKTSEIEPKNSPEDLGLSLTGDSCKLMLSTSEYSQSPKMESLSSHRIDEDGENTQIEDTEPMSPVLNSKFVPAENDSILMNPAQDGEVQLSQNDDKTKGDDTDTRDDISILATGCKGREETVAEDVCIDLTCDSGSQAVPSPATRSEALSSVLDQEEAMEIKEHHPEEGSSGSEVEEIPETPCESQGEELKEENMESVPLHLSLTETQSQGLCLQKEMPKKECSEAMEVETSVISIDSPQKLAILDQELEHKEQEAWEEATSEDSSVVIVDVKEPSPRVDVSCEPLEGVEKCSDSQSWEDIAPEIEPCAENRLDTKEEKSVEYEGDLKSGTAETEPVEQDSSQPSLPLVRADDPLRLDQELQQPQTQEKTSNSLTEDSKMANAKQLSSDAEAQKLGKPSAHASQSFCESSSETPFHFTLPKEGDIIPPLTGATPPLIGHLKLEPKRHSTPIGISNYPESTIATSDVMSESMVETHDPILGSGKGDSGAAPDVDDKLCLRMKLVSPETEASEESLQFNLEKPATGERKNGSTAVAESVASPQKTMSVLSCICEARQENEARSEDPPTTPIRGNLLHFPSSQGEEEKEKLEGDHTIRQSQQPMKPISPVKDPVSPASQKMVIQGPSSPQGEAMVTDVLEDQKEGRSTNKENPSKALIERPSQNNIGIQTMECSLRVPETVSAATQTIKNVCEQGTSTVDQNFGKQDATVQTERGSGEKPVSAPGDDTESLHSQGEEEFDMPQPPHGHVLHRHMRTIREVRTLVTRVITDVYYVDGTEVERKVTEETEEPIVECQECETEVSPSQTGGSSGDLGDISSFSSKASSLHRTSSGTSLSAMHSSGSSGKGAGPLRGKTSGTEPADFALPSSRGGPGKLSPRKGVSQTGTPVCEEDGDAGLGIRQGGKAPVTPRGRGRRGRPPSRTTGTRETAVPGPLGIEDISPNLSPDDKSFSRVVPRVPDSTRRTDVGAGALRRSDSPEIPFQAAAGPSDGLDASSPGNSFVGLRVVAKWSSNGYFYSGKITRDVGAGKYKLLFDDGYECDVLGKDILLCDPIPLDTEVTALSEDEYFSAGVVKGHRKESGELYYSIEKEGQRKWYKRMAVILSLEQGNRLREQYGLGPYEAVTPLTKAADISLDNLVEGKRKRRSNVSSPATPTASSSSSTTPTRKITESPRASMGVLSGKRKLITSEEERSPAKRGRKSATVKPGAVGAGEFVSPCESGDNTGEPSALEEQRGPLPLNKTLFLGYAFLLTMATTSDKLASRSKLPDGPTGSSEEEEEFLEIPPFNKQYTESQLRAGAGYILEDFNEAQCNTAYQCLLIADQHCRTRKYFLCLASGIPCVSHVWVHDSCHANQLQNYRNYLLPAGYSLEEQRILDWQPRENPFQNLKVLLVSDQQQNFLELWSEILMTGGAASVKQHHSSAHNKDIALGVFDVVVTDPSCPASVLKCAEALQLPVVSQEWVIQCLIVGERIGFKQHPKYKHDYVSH
Summary of the method: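 HEK293 cells were lysed in EBC-1 (Tris pH 7.5, 100 mM NaCl, 0.5% NP-40, 1 mM EDTA). Washed nuclei were held 30 min in EBC-2 (Tris pH 7.5, 300 mM NaCl, 5 mM CaCl2), and the insoluble chromatin was pelleted and resuspended in EBC-2. Chromatin was exposed to test compound 2 h at RT. The supernatant (soluble) and the sonicated pellet (chromatin-bound) were western blotted for 53BP1, with histone H3 as loading control.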

tudor domain of 53BP1 = tudor domain of 53BP1 (Homo sapiens, UniProt Q12888); experiment: 1H-15N HSQC NMR of 53BP1 tudor domain; type: binding; conditions: 10-fold molar excess of ligand
tudor domain of 53BP1, sequence (Q12888 1484-1603 limits assumed): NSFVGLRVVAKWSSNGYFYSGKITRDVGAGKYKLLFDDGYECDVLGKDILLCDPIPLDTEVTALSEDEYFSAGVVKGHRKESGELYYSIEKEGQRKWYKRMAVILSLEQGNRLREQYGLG

U2OS cells = experiment: 53BP1 and γH2AX foci formation after ionizing radiation; type: cell-based
Caco-2 cell = experiment: Bi-directional Caco-2 cell permeability assay; type: in vitro ADME
Naive IgM+ B cells = experiment: Class switch recombination; type: cell-based, mouse; conditions: 300 µM
[2] = target: GFP fusion protein containing the 53BP1 tudor domains (Homo sapiens, UniProt Q12888); experiment: Fluorescence recovery after photobleaching; type: cell-based; conditions: FRAP before or after ionizing radiation (10 Gy)
GFP fusion protein containing the 53BP1 tudor domains, sequence (Q12888 1484-1603 limits assumed): as above

[3] = target: 53BP1 tandem tudor domain (Homo sapiens, UniProt Q12888); experiment: Isothermal titration calorimetry; type: binding; conditions: ITC
53BP1 tandem tudor domain, sequence (Q12888 1484-1603 limits assumed): as above

53BP1, sequence (Q12888 1484-1603 limits assumed): as above
53BP1 D1521A mutant, sequence (Q12888 1484-1603 D1521A limits assumed): as the sequence (Q12888 1484-1603 limits assumed) above, with D38A counted along it

Kd against the 53BP1 tandem tudor domain [3] | SMILES | binding to 53BP1 D1521A mutant (53BP1 D1521A mutant) | ligand efficiency (53BP1) | lipophilic ligand efficiency (53BP1) | selectivity for 53BP1 as compared to other Kme binding proteins tested (53BP1; versus nine other Kme reader proteins, AlphaScreen) | concentration at which cell toxicity begins to take effect [1] [µM] | lowest concentration at which partial release of 53BP1 was detected (endogenous 53BP1) [µM] | changes in chemical shifts of 53BP1 tudor domain (tudor domain of 53BP1) | γH2AX foci (U2OS cells; after compound treatment) | extent of endogenous 53BP1 foci formed following irradiation (U2OS cells; pretreatment 1 hour, 100 – 300 µM, 5 Gy) | cell permeability (Caco-2 cell) | cell viability of B cells undergoing CSR (Naive IgM+ B cells) | apparent residence time of GFP-53BP1 tudor fusion protein [2]
– | CC(C)(C)NCCCNC(=O)c1cccc(Br)c1 [Compound 1] | abrogated | 0.35 | 1.5 | at least 17 fold | > 10000 | 10 | Extensive changes in chemical shifts were observed | no changes were observed | did not significantly decrease | highly cell permeant | reduction in cell viability | did not affect
no measurable affinity | CN(CCCNC(=O)c1cccc(Br)c1)C(C)(C)C [Compound 4] | – | – | – | – | – | – | – | – | – | – | – | –
